Assay results from ChEMBL document CHEMBL1129287, “Substituted xanthines, pteridinediones, and related compounds as potential antiinflammatory agents. Synthesis and biological evaluation of inhibitors of tumor necrosis factor alpha” (J Med Chem, 1996).

Test system: Mus musculus
Experiment: Percent protection against TNF-alpha induced leukopenia in mice at a dose of 50 mg/Kg
Format: functional
How it was run: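 Mice given compound intraperitoneally in 250 uL saline, then 60 min later […] LPS in saline, ip. Blood was taken 2 h after LPS by retro-orbital puncture into heparinized tubes. Nucleated cells were counted, with neutrophil content as the leukopenia read-out.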

## CCCn1c(=O)n(CCCC(=O)OCC)c(=O)c2nccnc21
  Protection: 60%
